From publication PMC11292830 (ACS Omega, 2024)
Bridges are numbered along the chain shown (N, C = ends). Where no end group is shown, it is not given here.

Key:
[1] = cited from earlier work
[2] = Native mass spectrometry of oligomeric state; assay type: physicochemical; details: 50 mM ammonium acetate (pH 6.9), native ESI-MS, column bypassed
In short: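 Intact-mass LC/MS on a QTof instrument fed by UHPLC, with the column bypassed to capture the full oligomer profile. Test compound was in 50 mM ammonium acetate (pH 6.9) under native conditions. Electrospray in positive ionization mode; source temperature 300 °C; ion spray voltage 5500 V. Spectra were inspected over the expected regions for larger oligomers.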

[3] = Differential scanning calorimetry of the oligomers; assay type: physicochemical; details: DSC, 10 mg/mL in 20 mM Tris-HCl pH 7.5, 100 mM NaCl, 4 to 110 °C at 1 °C/min, 3 atm, first scan
[4] = FRET assay in solution of Cy3- and Cy5-labeled peptides; assay type: physicochemical; details: 100 nM Cy3-labeled plus 100 nM Cy5-labeled peptide in PBS, excitation of Cy3 at 490 nm, microplate reader, n = 3

Question: For “LKKLCLKLKKLCKLAG (disulfide 5-12 (inferred)) [LK-3]”, which “molecularity of the oligomer by SEC-MALS” value [1] is on record?
Answer: tetramer of dimers

Question: What about the “oligomeric state by native mass spectrometry” value [2] of the same sequence?
Answer: prefers to form oligomers

Question: And the “melting temperature (Tm2)” value [3]?
Answer: 63.8 °C

Question: What about the FRET efficiency [4] of the same sequence?
Answer: 0.36
